Results reported in ChEMBL document CHEMBL3259728, “Design, synthesis and biological evaluation of some novel substituted quinazolines as antitumor agents” (2014).

Assays:
Assay type in all cases: functional
[1] = test system: KM12; assay: Growth inhibition of human KM12 cells assessed as cell growth at 10^-4 M after 48 hrs by SRB assay; details: KM12, 48 h, read-out: Activity
[2] = test system: HCT-116; assay: Growth inhibition of human HCT116 cells assessed as cell growth at 10^-8 M after 48 hrs by SRB assay; details: HCT-116, 48 h, read-out: Activity
[3] = test system: SNB-75; assay: Growth inhibition of human SNB75 cells assessed as cell growth at 10^-4 M after 48 hrs by SRB assay; details: SNB-75, 48 h, read-out: Activity
[4] = Cytotoxicity against human UO31 cells after 48 hrs by SRB assay; details: UO-31, 48 h
In short: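 NCI 60-cell-line panel, 48 h continuous exposure to five 10-fold dilutions from 10^-4 to 10^-8 M. SRB protein staining was read spectrophotometrically, with time-zero, untreated-control and treated absorbances. GI50, TGI and LC50 were derived from the percentage-growth formulas. Values outside the tested range are expressed as more or less than the maximum or minimum concentration.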

[5] = test system: A498; assay: Growth inhibition of human A498 cells assessed as cell growth at 10^-7 M after 48 hrs by SRB assay; details: A498, 48 h, read-out: Activity
In short: (§1)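 Five-dose NCI panel protocol. Each dose (10^-4 to 10^-8 M, 10-fold steps) was given as 48 h continuous exposure, and protein was measured by SRB staining. Percentage growth at each level is [(Ti−Tz)/(C−Tz)]×100, where Tz is time-zero absorbance and C is untreated control.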

[6] = test system: A498; assay: Growth inhibition of human A498 cells assessed as cell growth at 10^-6 M after 48 hrs by SRB assay; details: A498, 48 h, read-out: Activity; in short: as §1
[7] = test system: SW-620; assay: Growth inhibition of human SW620 cells assessed as cell growth at 10^-4 M after 48 hrs by SRB assay; details: SW-620, 48 h, read-out: Activity
[8] = test system: RPMI-8226; assay: Growth inhibition of human RPMI8226 cells assessed as cell growth at 10^-7 M after 48 hrs by SRB assay; details: RPMI-8226, 48 h, read-out: Activity
[9] = test system: PC-3; assay: Growth inhibition of human PC3 cells assessed as cell growth at 10^-5 M after 48 hrs by SRB assay; details: PC-3, 48 h, read-out: Activity
[10] = test system: SR; assay: Growth inhibition of human SR cells assessed as cell growth at 10^-5 M after 48 hrs by SRB assay; details: read-out: Activity
[11] = test system: IGROV-1; assay: Growth inhibition of human IGROV1 cells assessed as cell growth at 10^-5 M after 48 hrs by SRB assay; details: IGROV-1, 48 h, read-out: Activity
[12] = Growth inhibition of human SF539 cells assessed as cell growth at 10^-6 M after 48 hrs by SRB assay; details: SF-539, 48 h, read-out: Activity
[13] = test system: M14; assay: Growth inhibition of human M14 cells assessed as cell growth at 10^-7 M after 48 hrs by SRB assay; details: M14, 48 h, read-out: Activity
[14] = test system: ACHN; assay: Growth inhibition of human ACHN cells assessed as cell growth at 10^-8 M after 48 hrs by SRB assay; details: read-out: Activity; in short: as §1
[15] = test system: SK-OV-3; assay: Cytotoxicity against human SKOV3 cells after 48 hrs by SRB assay; details: SK-OV-3, 48 h
In short: (§2)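 NCI 60-cell-line panel of human tumour lines from nine cancer types. Continuous 48 h exposure at five 10-fold dilutions from 10^-4 to 10^-8 M, with 5-FU as positive control. SRB protein stain read spectrophotometrically at time zero, untreated control and each concentration. GI50, TGI and LC50 were derived from the [(Ti−Tz)/(C−Tz)]×100 growth relations, and out-of-range values are given as > or < the tested limits.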

[16] = Growth inhibition of human MOLT4 cells assessed as cell growth at 10^-5 M after 48 hrs by SRB assay; details: MOLT-4, 48 h, read-out: Activity
[17] = test system: IGROV-1; assay: Growth inhibition of human IGROV1 cells assessed as cell growth at 10^-6 M after 48 hrs by SRB assay; details: IGROV-1, 48 h, read-out: Activity
[18] = test system: NCI-H23; assay: Growth inhibition of human NCI-H23 cells assessed as cell growth at 10^-5 M after 48 hrs by SRB assay; details: NCI-H23, 48 h, read-out: Activity
[19] = Growth inhibition of human OVCAR5 cells assessed as cell growth at 10^-8 M after 48 hrs by SRB assay; details: OVCAR-5, 48 h, read-out: Activity
[20] = test system: SF-268; assay: Growth inhibition of human SF268 cells assessed as cell growth at 10^-6 M after 48 hrs by SRB assay; details: SF-268, 48 h, read-out: Activity
[21] = test system: U-251; assay: Growth inhibition of human U251 cells assessed as cell growth at 10^-5 M after 48 hrs by SRB assay; details: U-251, 48 h, read-out: Activity
[22] = Growth inhibition of human OVCAR5 cells assessed as cell growth at 10^-4 M after 48 hrs by SRB assay; details: OVCAR-5, 48 h, read-out: Activity
[23] = Cytotoxicity against human NCI-ADR-RES cells after 48 hrs by SRB assay; in short: as §2
[24] = test system: SN12C; assay: Growth inhibition of human SN12C cells assessed as cell growth at 10^-5 M after 48 hrs by SRB assay; details: read-out: Activity
[25] = Cytotoxicity against human OVCAR4 cells after 48 hrs by SRB assay; details: OVCAR-4, 48 h; in short: as §2
[26] = Growth inhibition of human SF295 cells assessed as cell growth at 10^-4 M after 48 hrs by SRB assay; details: SF-295, 48 h, read-out: Activity
[27] = Growth inhibition of human OVCAR5 cells assessed as cell growth at 10^-6 M after 48 hrs by SRB assay; details: OVCAR-5, 48 h, read-out: Activity
[28] = test system: PC-3; assay: Growth inhibition of human PC3 cells assessed as cell growth at 10^-4 M after 48 hrs by SRB assay; details: PC-3, 48 h, read-out: Activity
[29] = test system: 786-0; assay: Growth inhibition of human 786-0 cells assessed as cell growth at 10^-7 M after 48 hrs by SRB assay; details: 786-0, 48 h, read-out: Activity; in short: as §1
[30] = test system: NCI-H23; assay: Growth inhibition of human NCI-H23 cells assessed as cell growth at 10^-6 M after 48 hrs by SRB assay; details: NCI-H23, 48 h, read-out: Activity
[31] = test system: SNB-75; assay: Growth inhibition of human SNB75 cells assessed as cell growth at 10^-6 M after 48 hrs by SRB assay; details: SNB-75, 48 h, read-out: Activity
[32] = read-out: LC50 (the source's name)
[33] = read-out: pLC50 (the source's name) (converted)

Q: Which growth at 100 µM [1] does the source give for `Cc1ccc(-c2nc3ccc(Cl)cc3c(=O)n2/N=C/c2ccccc2)cc1` here?
A: 63%

Q: What about the growth at 0.01 µM [2] of the same compound?
A: 100%

Q: What about the growth at 100 µM [3] of the same compound?
A: -43%

Q: What about the GI50 ([4]; read-out: GI50) of the same compound?
A: 3.66 µM

Q: What about the CC50 [4, 32] of the same compound?
A: > 100 µM

Q: And the TGI ([4]; read-out: TGI)?
A: > 100 µM

Q: What about the GI50 ([4]; read-out: pGI50 (converted)) of the same compound?
A: 3.63 µM

Q: What about the CC50 [4, 33] of the same compound?
A: > 100 µM

Q: What about the TGI ([4]; read-out: pTGI) of the same compound?
A: > 100 µM

Q: And the growth at 0.1 µM [5]?
A: 85%

Q: And the growth at 1 µM [6]?
A: 85%

Q: And the growth at 100 µM [7]?
A: 52%

Q: And the growth at 0.1 µM [8]?
A: 94%

Q: And the growth at 10 µM [9]?
A: 66%

Q: What about the growth at 10 µM [10] of the same compound?
A: 63%

Q: And the growth at 10 µM [11]?
A: 34%

Q: And the growth at 1 µM [12]?
A: 94%

Q: What about the growth at 0.1 µM [13] of the same compound?
A: 96%

Q: And the growth at 0.01 µM [14]?
A: 93%

Q: And the GI50 ([15]; read-out: GI50)?
A: 2.89 µM

Q: What about the CC50 [15, 32] of the same compound?
A: > 100 µM

Q: What about the TGI ([15]; read-out: TGI) of the same compound?
A: 9.9 µM

Q: And the GI50 ([15]; read-out: pGI50 (converted))?
A: 2.88 µM

Q: And the CC50 [15, 33]?
A: > 100 µM

Q: What about the TGI ([15]; read-out: pTGI (converted)) of the same compound?
A: 10 µM

Q: What about the growth at 10 µM [16] of the same compound?
A: 88%

Q: What about the growth at 1 µM [17] of the same compound?
A: 71%

Q: What about the growth at 10 µM [18] of the same compound?
A: 65%

Q: And the growth at 0.01 µM [19]?
A: 96%

Q: What about the growth at 1 µM [20] of the same compound?
A: 90%

Q: What about the growth at 10 µM [21] of the same compound?
A: 32%

Q: And the growth at 100 µM [22]?
A: 61%

Q: And the GI50 ([23]; read-out: GI50)?
A: 8.87 µM

Q: What about the CC50 [23, 32] of the same compound?
A: > 100 µM

Q: And the TGI ([23]; read-out: TGI)?
A: > 100 µM

Q: What about the GI50 ([23]; read-out: pGI50 (converted)) of the same compound?
A: 8.91 µM

Q: And the CC50 [23, 33]?
A: > 100 µM

Q: What about the TGI ([23]; read-out: pTGI) of the same compound?
A: > 100 µM

Q: What about the growth at 10 µM [24] of the same compound?
A: 51%

Q: And the GI50 ([25]; read-out: GI50)?
A: 4.54 µM

Q: What about the CC50 [25, 32] of the same compound?
A: > 100 µM

Q: What about the TGI ([25]; read-out: TGI) of the same compound?
A: > 100 µM

Q: And the GI50 ([25]; read-out: pGI50 (converted))?
A: 4.57 µM

Q: What about the CC50 [25, 33] of the same compound?
A: > 100 µM

Q: And the TGI ([25]; read-out: pTGI)?
A: > 100 µM

Q: What about the growth at 100 µM [26] of the same compound?
A: 18%

Q: And the growth at 1 µM [27]?
A: 90%

Q: What about the growth at 100 µM [28] of the same compound?
A: 49%

Q: And the growth at 0.1 µM [29]?
A: 93%

Q: And the growth at 1 µM [30]?
A: 87%

Q: And the growth at 1 µM [31]?
A: 64%
